Measurements published in ChEMBL document CHEMBL4842371 (J Med Chem, 2021).

Legend:
[1] = target: T1, 5-hydroxytryptamine receptor 3A (Cavia porcellus) (UniProt O70212); details: Ileum, filed as antagonist
T1 sequence (whole entry): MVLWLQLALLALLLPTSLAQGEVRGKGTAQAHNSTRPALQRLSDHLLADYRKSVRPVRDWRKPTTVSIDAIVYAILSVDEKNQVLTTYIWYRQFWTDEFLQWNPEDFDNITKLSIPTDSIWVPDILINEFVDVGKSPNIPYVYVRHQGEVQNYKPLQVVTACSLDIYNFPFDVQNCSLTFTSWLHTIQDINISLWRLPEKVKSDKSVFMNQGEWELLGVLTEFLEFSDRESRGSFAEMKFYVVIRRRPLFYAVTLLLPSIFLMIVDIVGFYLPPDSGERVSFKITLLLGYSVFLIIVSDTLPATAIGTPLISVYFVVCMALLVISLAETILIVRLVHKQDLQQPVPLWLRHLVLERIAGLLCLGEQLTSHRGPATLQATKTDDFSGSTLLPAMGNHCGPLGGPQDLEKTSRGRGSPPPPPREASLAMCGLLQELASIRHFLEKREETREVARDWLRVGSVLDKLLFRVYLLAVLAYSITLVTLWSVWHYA

CYP2D6 = CYP2D6 (Homo sapiens, UniProt P10635); experiment: Inhibition of CYP2D6 (unknown origin) at 10 uM relative to control; assay type: ADME
In short: (§1)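 CYP isoenzyme inhibition is measured at 10 μM compound. Result is given as % inhibition.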

CYP2C9 = CYP2C9 (Homo sapiens, UniProt P11712); experiment: Inhibition of CYP2C9 (unknown origin) at 10 uM relative to control; assay type: ADME
In short: as §1

CYP2D6, sequence (P10635 whole entry): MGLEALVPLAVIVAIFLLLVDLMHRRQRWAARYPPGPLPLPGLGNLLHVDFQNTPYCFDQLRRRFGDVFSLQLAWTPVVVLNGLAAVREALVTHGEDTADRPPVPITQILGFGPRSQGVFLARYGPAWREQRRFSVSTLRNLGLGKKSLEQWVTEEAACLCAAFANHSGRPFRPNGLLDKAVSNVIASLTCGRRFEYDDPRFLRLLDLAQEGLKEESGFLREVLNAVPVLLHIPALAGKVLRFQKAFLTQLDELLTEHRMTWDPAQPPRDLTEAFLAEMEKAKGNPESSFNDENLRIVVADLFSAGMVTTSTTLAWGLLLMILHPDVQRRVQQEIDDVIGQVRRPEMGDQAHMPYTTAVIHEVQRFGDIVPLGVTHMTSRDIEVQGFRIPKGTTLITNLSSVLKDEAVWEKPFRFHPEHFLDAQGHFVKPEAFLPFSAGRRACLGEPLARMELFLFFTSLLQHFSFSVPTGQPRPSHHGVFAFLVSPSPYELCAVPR
CYP2C9, sequence (P11712 whole entry): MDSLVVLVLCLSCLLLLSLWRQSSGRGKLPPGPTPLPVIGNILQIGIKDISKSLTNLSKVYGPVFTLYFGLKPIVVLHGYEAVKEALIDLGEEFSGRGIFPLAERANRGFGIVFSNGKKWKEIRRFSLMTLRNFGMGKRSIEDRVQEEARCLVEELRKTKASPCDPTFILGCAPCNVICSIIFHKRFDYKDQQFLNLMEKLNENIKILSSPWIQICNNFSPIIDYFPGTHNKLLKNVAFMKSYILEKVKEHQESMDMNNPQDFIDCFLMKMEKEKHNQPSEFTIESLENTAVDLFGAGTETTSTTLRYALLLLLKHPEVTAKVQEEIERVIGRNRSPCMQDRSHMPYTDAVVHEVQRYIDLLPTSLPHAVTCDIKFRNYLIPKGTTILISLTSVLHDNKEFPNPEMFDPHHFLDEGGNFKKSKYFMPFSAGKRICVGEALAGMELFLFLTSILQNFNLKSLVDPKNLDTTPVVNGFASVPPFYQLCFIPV

pD2 [1] | inhibition at 10 µM (CYP2D6) [%] | inhibition at 10 µM (CYP2C9) [%] | Compound
6.43 | – | – | Cc1nccn1CC1CCc2c(c3ccccc3n2C)C1=O (stereo not drawn)
– | < 25 | < 25 | O=S(=O)(c1cccc(F)c1)n1ccc2c(N3CCNCC3)nc3ccccc3c21
